# RGS4 act: potentiators or activators of RGS4; HEK293 M3R/inducible RGS4, carbachol calcium flux Fluo4; hits give low values; B-score at 10 µM; actives 0.92% (n = 310,000); AID 463111;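 active = B-score of the integrated calcium signal more than 4 SD below the library mean, with starting fluorescence not abnormally high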;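 also: negative B-score means reduced calcium response which marks RGS4 activation or potentiation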
#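 Material: Inducible-RGS4 HEK293 cells carrying M3 receptor; also added: carbachol at ECmax as muscarinic agonist stimulus; incubation: compound preincubation 20 min at room temperature before agonist; signal: Fluo4-AM (2 µM) calcium-flux fluorescence, kinetic read; measure: integrated calcium ratio converted to B score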
# MrgX1 antagonist: blocks BAM8-22 activation of human MrgX1 receptor. Q96LB2. MRGX1-HEK293 calcium flux, Fluo-4, BAM8-22 antagonism; hits give low values. B-score at 10 µM. actives 1.3% (n = 310,000). AID 588676;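 active = calcium-response B-score plate-corrected more than 3 library SD below zero, starting fluorescence within 5 deviations, no agonist response on first addition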;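 also: peak minus trough fluorescence over baseline after final BAM8-22 challenge near maximal dose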
# Target sequence (Q96LB2 whole entry, looked up): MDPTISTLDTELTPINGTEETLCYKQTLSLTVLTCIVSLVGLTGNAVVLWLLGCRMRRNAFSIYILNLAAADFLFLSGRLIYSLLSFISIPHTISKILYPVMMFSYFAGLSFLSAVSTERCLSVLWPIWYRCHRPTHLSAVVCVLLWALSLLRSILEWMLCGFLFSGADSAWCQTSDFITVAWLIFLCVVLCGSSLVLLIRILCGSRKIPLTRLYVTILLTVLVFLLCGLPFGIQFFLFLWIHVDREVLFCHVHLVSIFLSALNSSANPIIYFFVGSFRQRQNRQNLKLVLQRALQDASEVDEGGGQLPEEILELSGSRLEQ
# MrgX1 allo act: human MrgX1 positive allosteric modulation, primary screen | actives 0.63% (n = 310,000) | MrgX1-HEK293, Fluo-4 calcium flux, FDSS; hits give high values | B-score at 10 µM | AID 588675;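 active = plate-corrected calcium response at least 3 library SD above typical, normal starting fluorescence, not activating the receptor alone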;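 also: compound read alongside a low EC10 to EC30 dose of BAM8-22 agonist; peak minus trough fluorescence over baseline measured at the second addition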
# RGS4 inh: inhibitors of human RGS4; P49798; HEK293 M3R/RGS4 inducible, Fluo-4 calcium flux; hits give high values; triggered by carbachol at its EC20; B-score at 10 µM; actives 0.45% (n = 310,000);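 active = B-score, a plate-corrected calcium signal, over three deviations above library mean, with baseline fluorescence within five deviations of library mean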;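 also: RGS4 expression induced by doxycycline in cells with stable M3 receptor; B-score is computed from the integrated fluorescence ratio over baseline after carbachol; higher B-score means a larger calcium signal and so more RGS4 inhibition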
# Target sequence (P49798 whole entry, looked up): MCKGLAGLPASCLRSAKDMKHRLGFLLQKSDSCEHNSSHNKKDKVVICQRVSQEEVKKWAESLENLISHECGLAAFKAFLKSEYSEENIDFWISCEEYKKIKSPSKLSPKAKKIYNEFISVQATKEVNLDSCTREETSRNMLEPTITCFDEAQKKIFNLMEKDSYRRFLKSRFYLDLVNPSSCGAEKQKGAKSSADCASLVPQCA
# MrgX1 ag: human MrgX1 receptor agonism, primary screen | MrgX1-HEK293 cells, Fluo-4 calcium fluorescence, agonist mode; hits give high values | B-score at 10 µM | actives 0.44% (n = 310,000) | AID 588627;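 active = calcium response B-score plate-corrected fluorescence ratio at least 3 library SD, with starting fluorescence B-score inside 5 SD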
#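 Assay system: MrgX1-expressing HEK293 cells / Amount: fifteen thousand cells per well / Doses: test compound in the initial addition of three / Timing: cells plated overnight, dye loaded 0.5 h 37 °C, 0.5 h room temperature / Technique: kinetic calcium dye fluorescence, Fluo-4 NW / Control set: positive and negative controls per plate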
# MrgX1 ag reconf: human MrgX1 agonism, re-confirmation screen; shares compounds with MrgX1 ag; MrgX1-HEK293, Fluo-4 calcium fluorescence, FDSS; activation, % at 10 µM; actives 78% (n = 600);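 active = calcium signal rise, corrected for plate position, at least 3 library SD high, with starting brightness within 5 such deviations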
# HEK293 Ca flux: counter-screen for MrgX1 antagonists: effect in parental HEK293 cells; shares compounds with MrgX1 antagonist; Fluo-4 calcium fluorescence, FDSS; fluorescence ratio F(max-min)/F0 at 10 µM; actives 2% (n = 4,000);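 active = duplicate-averaged calcium fluorescence ratio at least three times the standard deviation of buffer wells, a nonspecific response in parental cells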
# HEK293 Ca counter: MrgX1 allosteric activator counter-screen hit in parental HEK293 cells; shares compounds with MrgX1 antagonist; actives 0.4% (n = 4,000); fluorescence ratio F(max-min)/F0 at 10 µM; parental HEK293 calcium flux, Fluo-4 fluorescence ratio; hits give high values; AID 624114;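 active = calcium fluorescence ratio, averaged over duplicates, at least 3 SD of the buffer-well ratio, meaning a nonspecific response in receptor-free cells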;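 also: untransfected parental HEK293 lacking MrgX1 used as counterscreen for MrgX1 allosteric activators; fluorescence change taken during the second addition on a kinetic imager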
# HEK293 Ca cntr2: MrgX1 activator counter-screen hit in parental HEK293 cells; fluorescence ratio F(max-min)/F0 at 10 µM; shares compounds with MrgX1 antagonist; Fluo-4 calcium fluorescence (FDSS); hits give high values; actives 8.7% (n = 4,000);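 active = calcium fluorescence ratio at least three times the spread of buffer wells, meaning a non-specific response in parental cells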
# Numbers without * were called inactive; i = inactive; . = no result given. Most compounds without a hit are left out; they make up all but 3.5% or so of the library.
SMILES,RGS4 act,MrgX1 antagonist,MrgX1 allo act,RGS4 inh,MrgX1 ag,MrgX1 ag reconf,HEK293 Ca flux,HEK293 Ca counter,HEK293 Ca cntr2
O=C(NC1=NCCS1)c1ccc(Cl)c(S(=O)(=O)N2CCc3ccccc32)c1,i,i,i,i,i,.,.,.,.
CC(C)CNC(=S)NC1CC2CCCC(C1)N2C1CCCCC1 (stereo not drawn),i,i,i,i,i,.,.,.,.
Cc1cc(C)nc(SCCS(=O)(=O)Cc2ccc(Cl)cc2)n1,i,i,i,i,i,.,.,.,.
Cc1ccccc1OCCC(=O)OCC(=O)NC1CCS(=O)(=O)C1 (stereo not drawn),i,i,i,i,i,.,.,.,.
CC(CC(=O)Nc1nc2ccccc2[nH]1)n1ccnc1 (stereo not drawn),i,i,i,i,i,.,.,.,.
COc1cc(C(=O)NNC(=S)NC(=O)c2ccccc2C)cc(OC)c1OC,i,i,i,i,120*,362%*,i,i,89*
CSCCC(NC(=O)c1ccco1)C(=O)OC(C)C(=O)NC(=O)NC1CCCCC1 (stereo not drawn),i,i,i,i,92*,397%*,i,i,86*
O=C(CCNC(=O)c1ccc(Br)cc1)Nc1ccc(S(=O)(=O)Nc2ncccn2)cc1,i,i,i,i,i,.,.,.,.
O=C(O)CNC(=O)C(c1ccccc1)c1ccccc1,i,i,i,i,i,.,.,.,.
CCOCCn1c(SC(C)C(C)=O)nc2c1c(=O)[nH]c(=O)n2C (stereo not drawn),i,i,i,i,53*,i,i,i,i
COc1cc(/C=C2\SC(=Nc3ccccc3)NC2=O)cc(Cl)c1O,i,i,i,i,84*,i,0.39*,i,139*
CC(=O)[C@@]1(O)CC[C@H]2[C@@H]3CCC4=CC(=O)CC[C@]4(C)[C@H]3[C@@H](O)C[C@@]21C,i,i,i,i,48*,i,i,i,i
CCCCOc1ccc(CSC(=N)N)cc1Cl,i,i,i,i,35*,164%*,i,i,i
CCC1(C)Cc2ccccc2-c2nc(NCCO)n(-c3ccc(C)cc3)c(=O)c21 (stereo not drawn),i,i,i,i,39*,173%*,i,i,56*
CC(C)Cc1csc(NC(=O)c2ccc(Br)cc2)c1C(=O)O,i,i,i,i,45*,i,i,i,i
COc1ccc(-c2cc(C(=O)Nc3ccc(F)cc3F)no2)cc1,i,i,i,i,i,.,.,.,.
Cc1ccc(-c2[nH]c(-c3ccccc3)nc2SCC(=O)NCC2CCCO2)cc1 (stereo not drawn),i,i,i,i,34*,239%*,i,i,49*
CCc1cccc(C)c1NC(=S)N1CCCCC1c1cccnc1 (stereo not drawn),i,i,i,i,28*,100%*,i,i,48*
COc1ccc(C(=O)NCC(=O)N2CCCCC2)cc1OC,i,i,i,i,i,.,.,.,.
Cc1ccccc1NC(=S)N1CCN(Cc2ccc3c(c2)OCO3)CC1,i,i,i,i,i,.,.,.,.
Nc1nonc1-n1nnc(C(=O)N/N=C/c2ccco2)c1CSc1ccccc1,i,i,i,i,i,.,.,.,.
COc1cccc(NC(=O)Cn2c(CCC(=O)O)ccc2-c2ccccc2)c1,i,i,i,i,i,.,.,.,.
CC1(c2ccc(OC(F)F)cc2)NC(=O)N(CC(=O)c2ccc3c(c2)OCO3)C1=O (stereo not drawn),i,i,i,i,35*,176%*,i,i,55*
COc1cc(C=C2C(=O)c3ccccc3C2=O)cc(OC)c1OC,i,i,i,i,i,.,.,.,.
Cc1onc(-c2ccccc2)c1C(=O)NNC(=S)NC(=O)c1ccc(Br)cc1,i,i,i,i,86*,705%*,i,i,138*
SMILES,RGS4 act,MrgX1 antagonist,MrgX1 allo act,RGS4 inh,MrgX1 ag,MrgX1 ag reconf,HEK293 Ca flux,HEK293 Ca counter,HEK293 Ca cntr2
O=C1CC(NCC2CCCO2)C(=O)N1c1ccc(Cl)cc1 (stereo not drawn),i,i,i,i,i,.,.,.,.
Cc1ccc(-c2nnc3n2CCCCC3)cc1,i,i,i,i,i,.,.,.,.
CCOC(=O)C1=C(CN2CCC(C)CC2)NC(=O)NC1c1ccc(Cl)cc1 (stereo not drawn),i,i,i,i,39*,195%*,i,i,i
Fc1ccc(-c2csc3ncnc(N4CCc5ccccc5C4)c23)cc1,i,i,i,i,i,.,.,.,.
CCCNC(=O)C1(CC2CC(c3ccccc3)=NO2)CCNCC1 (stereo not drawn),i,i,i,i,i,.,.,.,.
COc1ccc(C(=O)NNC(=S)NC(=O)c2ccco2)cc1,i,i,i,i,84*,486%*,i,i,86*
CC(NC(=O)CSc1ncn[nH]1)c1ccc(Cl)cc1Cl (stereo not drawn),i,.,.,i,.,.,.,.,.
Cc1c(Br)c(O)c(Br)c2sc(=O)oc12,.,i,i,.,33*,149%*,i,i,i
COc1cc(OC)cc(C(=O)NC(=S)NNC(=O)Cc2cccs2)c1,i,i,i,i,72*,535%*,i,i,102*
CCCN1C(=O)C2(/C(=C(\O)c3ccc4c(c3)OCCO4)C(=O)C(=O)N2CCCOC)c2ccccc21 (stereo not drawn),.,i,i,.,i,.,.,.,.
COc1cc(/C=C/C(=O)OCC(=O)NC2CC2)cc(S(=O)(=O)N2CCc3ccccc32)c1OC,i,i,i,i,i,.,.,.,.
COc1ccc(S(=O)(=O)Nc2c(O)ccc3ccccc23)cc1OC,i,i,i,i,27*,i,i,i,i
CCN(CC)c1nc2c(c(=O)n(C)c(=O)n2C)n1CCCc1ccccc1,i,i,i,i,i,.,.,.,.
CC(C(=O)Nc1sc2c(c1C(=O)NCc1ccco1)CCCC2)N1C(=O)c2ccccc2C1=O (stereo not drawn),i,i,i,i,i,.,.,.,.
COc1ccc(-c2csc(NC(=O)CN3C(=O)C4CCCCC4C3=O)n2)cc1OC (stereo not drawn),i,i,i,i,30*,i,i,i,i

# Screening results deposited in PubChem BioAssay by Johns Hopkins Ion Channel Center.
